An excerpt weighted towards active compounds, which were near 4.3% of everything screened.
SMARCA2 act = SMARCA2 function activation, primary screen; MG213 cells, MMTV-luciferase reporter, dexamethasone, overnight; activation, % at 9.1 µM; 1% of 370,000 active; in the data active = activation above about 7.8%;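 also: 0% = vehicle wells and 100% = reference activator wells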
Lipid droplet = hepatic lipid droplet formation modulation; AML12 mouse hepatocytes, oleate lipid droplets, BODIPY imaging; inhibition, % at 6.5 µM; 0.4% of 240,000 active;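 active = lipid droplet intensity inhibited by at least 50%, with more than 500 cells counted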
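Assay system: AML12 mouse liver cells | Compound: 6.5 µM single-point dosing | Schedule: Overnight exposure | Technique: Fluorescence imaging, 20x objective, two fields per well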
CR mimetic SO = caloric restriction mimetics inhibiting age-related superoxide in yeast; S. cerevisiae aged cells, superoxide DHE fluorescence; active compounds read low; superoxide response (% of plate mean), % at 10 µM; 0.18% of 330,000 active;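 active = superoxide response under a set limit, about three screen SD below normal, cut at about 65% in these data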;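 also: yeast aged for seven days with compound at 30 °C before DHE staining; 100% = average MFI of all compound-treated wells on the plate with controls excluded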
AHR activator = human AHR activation; AID 2796; activation, % at 5 µM; P35869; AHR-responsive luciferase reporter cells, luminescence; 2.5% of 320,000 active; in the data active = activation above about 47%;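 also: 0% = vehicle wells and 100% = reference agonist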
Target sequence (P35869 whole entry, looked up): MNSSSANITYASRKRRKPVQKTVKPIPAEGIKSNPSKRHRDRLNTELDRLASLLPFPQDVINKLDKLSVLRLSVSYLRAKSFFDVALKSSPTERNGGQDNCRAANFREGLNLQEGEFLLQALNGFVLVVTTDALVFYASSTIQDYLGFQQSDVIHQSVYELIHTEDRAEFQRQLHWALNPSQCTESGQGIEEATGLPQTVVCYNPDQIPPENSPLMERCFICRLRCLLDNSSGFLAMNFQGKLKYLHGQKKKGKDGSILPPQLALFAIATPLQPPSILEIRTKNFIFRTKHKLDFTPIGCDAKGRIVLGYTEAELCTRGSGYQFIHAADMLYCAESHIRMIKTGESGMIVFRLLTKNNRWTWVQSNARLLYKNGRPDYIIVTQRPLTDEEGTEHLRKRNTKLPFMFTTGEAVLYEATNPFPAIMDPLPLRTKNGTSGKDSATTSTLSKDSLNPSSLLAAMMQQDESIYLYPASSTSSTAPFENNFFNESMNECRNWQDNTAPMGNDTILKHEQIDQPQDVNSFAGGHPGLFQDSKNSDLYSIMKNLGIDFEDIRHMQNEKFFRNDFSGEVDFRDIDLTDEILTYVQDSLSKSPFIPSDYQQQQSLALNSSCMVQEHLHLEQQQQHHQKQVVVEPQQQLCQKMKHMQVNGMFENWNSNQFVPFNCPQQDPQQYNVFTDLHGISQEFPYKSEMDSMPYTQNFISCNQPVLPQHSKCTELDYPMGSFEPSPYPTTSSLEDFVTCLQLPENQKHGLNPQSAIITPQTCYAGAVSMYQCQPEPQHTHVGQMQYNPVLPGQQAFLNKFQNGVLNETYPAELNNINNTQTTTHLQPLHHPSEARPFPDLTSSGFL
SR-BI uptake up = enhances SR-BI lipid uptake from DiI-HDL | CHO ldlA[mSR-BI] cells, DiI-HDL uptake fluorescence, 3 h; 100 = double the neutral-control signal | activation, % at 12.5 µM | 0.096% of 320,000 active | AID 504775;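 active = mean replicate activation of at least 60% and every replicate at or above 60%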;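 also: 0% = median plate neutral-control signal and 100% = twice that signal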
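Test system: SR-BI-overexpressing, LDLR-lacking CHO cells; Also added: labelled HDL, 10 µg/mL; Measured by: bottom-read cell fluorescence after medium removal, ex 550/em 595 nm; Timing: 3 h uptake period with compound, 37 °C; Buffer or medium: F12, 0.5% BSA, 25 mM HEPES; Doses: single compound concentration, delivered by pin transfer.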
SR-BI DiI inh = blocks mouse SR-BI lipid uptake from DiI-HDL; AID 488896; ldlA[mSR-BI] CHO cells, DiI-HDL uptake fluorescence, 3 h; 0.96% of 320,000 active; inhibition, % at 12.5 µM;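 active = mean replicate inhibition of at least 70% and a set share of replicates each scoring 70 or more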;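 also: 0% = median of neutral control wells and 100% = median of positive control wells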
SMARCA2 act conf = SMARCA2 activation, confirmation screen; shares compounds with SMARCA2 act; MG213 cells, MMTV-luciferase with dexamethasone, luminescence, overnight; MG213 cells expressing E1A, Rb sequestered; DMSO wells 0%, reference activator 100%; activation, % at 9.1 µM; 30% of 3,500 active; AID 652260;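 active = activation above its plate's cutoff, the mean activation of tested wells plus 3 SD, cut at about 7.9% in these data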
VP16 Luc act = GAL4-VP16 reporter activation counter-screen; shares compounds with SMARCA2 act; HEK293 GAL4-VP16 pG5luc reporter, luciferase luminescence; scaled: DMSO wells 0%, SAHA wells 100%; activation, % at 9.1 µM; 41% of 3,500 active; AID 686939;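 active = activation above the solvent-only control well mean plus 3 SD, averaged across control plates, cut at about 5.2% in these data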
Active calls of the source: *; / = no result given.

SMILES	SMARCA2 act	Lipid droplet	CR mimetic SO	AHR activator	SR-BI uptake up	SR-BI DiI inh	SMARCA2 act conf	VP16 Luc act
O=C(O)C(=O)/C(=C\c1ccc([N+](=O)[O-])cc1)c1ccc2ccccc2n1	8.7*	13.3	88.1	22.0	1.2	-1.2	3.3	10.9*
COC(=O)Cn1c(CN2CCOCC2)nc2c1c(=O)n(C)c(=O)n2C	8.3*	-0.4	88.6	-1.8	6.0	-6.0	1.1	-0.5
CC(C#N)(Cc1ccccc1)Nc1ccccc1 (stereo unspecified)	10.2*	/	110.2	-0.2	9.1	-9.1	-1.6	-0.7
COc1ccc(-c2c(Cc3ccccc3)nc(NC(=O)c3ccccc3)n2C)cc1	-5.9	/	/	/	/	/	/	/
COC(=O)c1ccc(NC(=O)CN2CCCC2)cc1	-0.5	-3.0	94.0	1.5	6.7	-6.7	/	/
Cc1cc(CN2CCCC(C(=O)Nc3ccc(-c4nc5ccccc5[nH]4)cc3)C2)n[nH]1 (stereo unspecified)	10.0*	-3.0	103.5	8.3	-22.6	22.6	2.1	5.5*
COc1ccc2nc(Nc3nc(CSc4ccc(C)cc4)cc(=O)[nH]3)nc(C)c2c1	-1.3	19.7	117.0	-0.5	-6.7	28.6	/	/
COc1cccc(C(=O)Nc2ccc(C)cc2)c1	11.2*	-2.6	88.4	10.4	-13.9	13.9	5.5	6.6*
CC/C=C\[C@H](O)[C@H](O)C1=C(C)C(=O)[C@]2(O1)C(=O)N[C@@](OC)(C(=O)c1ccccc1)[C@@H]2O	-1.7	/	/	/	/	/	/	/
COC(=O)C1=C(C)NC(=O)NC1c1ccc(OC)c(OC)c1 (stereo unspecified)	-4.2	/	/	/	/	/	/	/
O=C(COC(=O)c1cccc(NC(=O)c2ccco2)c1)c1ccc(Br)cc1	8.1*	/	96.5	15.6	-27.3	27.3	9.5*	4.5
COCCN1Cc2cc(C(=O)OC)c3c(c2C1=O)c1cc(F)ccc1n3C(=O)c1ccccc1	-3.6	/	/	/	/	/	/	/
CCOC(=O)Cc1nc(N2CCN(C(=O)C3CCCO3)CC2)c2c(C)c(C(=O)OCC)sc2n1 (stereo unspecified)	11.2*	/	/	/	/	/	2.3	0.6
O=C1CC2(CCCCC2)CC(=O)N1CCc1ccccc1	8.0*	/	/	/	-3.3	3.3	2.2	2.5
Cc1cc(=O)c2c(C)ccc(C)c2[nH]1	-1.7	6.9	95.3	1.9	21.9	-21.9	/	/
COC(=O)C1=C(C)N(Cc2cccc(C(F)(F)F)c2)C(=NCC2CC2)NC1c1ccc(F)cc1 (stereo unspecified)	-7.3	/	/	/	/	/	/	/
COc1ccc(NC(=O)c2cccs2)cc1	4.7	-1.5	91.9	1.4	6.1	-6.1	/	/
CCN(CC)C(=O)c1cc2c(=O)c3cc(F)ccc3oc2nc1C	9.6*	15.1	100.4	1.2	15.0	-15.0	4.3	3.9
O=C(/C=C/c1ccc(-c2ccccc2)o1)c1ccccc1	11.8*	-1.1	97.8	29.0	21.9	-21.9	20.5*	4.9
Cn1cccc1C(=O)OCc1ccc(C(C)(C)C)cc1	11.2*	-3.9	104.9	-0.6	/	/	6.6	6.4*
COc1ccc(Oc2nc(-c3ccccn3)nc3ccccc23)cc1	8.3*	0.6	80.5	7.9	/	/	-6.2	-1.5
COc1cc(/C=N/NC(=S)Nc2cccc(S(=O)(=O)N(C)C)c2)ccc1O	9.8*	35.5	96.4	7.6	-71.2	71.2*	1.5	5.8*
CCOC(=O)N1CCN(C(=O)C[C@H]2C[C@@]3(C(=O)OC)C(=C[C@H](C(C)C)O[C@@H]3C3CC3)N(Cc3cccc4ccccc34)C2=O)CC1	-3.8	/	/	/	/	/	/	/
O=C(Nc1nc2ccc(F)cc2s1)C1CCCO1 (stereo unspecified)	10.3*	/	93.9	10.1	-1.4	1.4	12.4*	5.5*
Nc1ccccc1-c1nnc(-c2ccc(-c3ccccc3)cc2)o1	9.2*	-1.1	110.0	75.8*	0.3	-0.3	13.9*	11.1*
SMILES	SMARCA2 act	Lipid droplet	CR mimetic SO	AHR activator	SR-BI uptake up	SR-BI DiI inh	SMARCA2 act conf	VP16 Luc act
Cc1cccc(C(=O)NCCc2ccccc2)c1	10.7*	/	93.8	17.4	9.9	-9.9	7.5	14.4*
COc1ccccc1C(=O)NNC(=O)c1ccccc1F	5.9	9.4	101.7	37.4	-2.8	2.8	/	/
O=C(C=Cc1ccccc1Cl)c1ccccc1	5.8	/	/	/	3.9	-3.9	/	/
COC(=O)[C@]12C[C@H](CC(=O)N3CCOCC3)C(=O)N(Cc3ccco3)C1=C[C@H](C1CCCC1)O[C@@H]2C	-2.1	/	/	/	/	/	/	/
NC(=S)N/N=C/c1coc2c(ccc3ccccc32)c1=O	12.8*	0.9	105.7	18.5	-18.3	18.4	1.8	3.0
CCCC(=O)Nc1ccccc1NC(=O)c1ccc2c(c1)OCO2	-2.3	-7.7	84.5	8.0	20.5	-20.5	/	/
Cn1nccc1C(=O)N1CCN(c2ccccc2Cl)CC1	8.0*	4.7	115.7	-1.9	/	-1.0	1.0	1.1
O=C(Nc1ccccc1F)c1csc([C@@H]2C[C@H](O)[C@@H](CO)O2)n1	10.6*	/	/	/	/	/	-0.1	-1.4
CCCCN1C(=O)N2Cc3ccc(C)cc3C2CS1(=O)=O (stereo unspecified)	1.7	/	/	/	/	/	/	/
CC(C)[C@H](CO)Nc1nc(Nc2ccc(Cl)c(C(=O)O)c2)c2ncn(C(C)C)c2n1	0.2	0.9	108.0	7.6	14.8	-14.8	/	/
COc1cc(OC)cc(C(=O)Nc2cccc3c2CCCC3)c1	-1.6	-4.9	94.8	30.0	-5.2	5.2	/	/
COc1ccc(OC)c(S(=O)(=O)Nc2c(F)cccc2F)c1	10.0*	6.2	110.2	-0.9	-10.1	10.1	-4.3	-1.2
COC(=O)C1=C(C)N(C)C(=NCc2ccc3c(c2)OCO3)NC1c1ccc(Cl)cc1 (stereo unspecified)	-5.8	/	/	/	/	/	/	/
CCn1nc(C(=O)NNC(=O)c2cc(Cl)ccc2OC)c2ccccc2c1=O	0.0	/	107.9	46.7	-32.2	32.2	/	/
CCOC(=O)c1ccc(NC(=O)CCc2nnc3ccc(N4CCCC4)nn23)cc1	-3.0	-21.1	107.1	0.8	-26.8	26.8	/	/
CCOC(=O)c1csc(-c2ccc3c(c2)CCO3)n1	15.6*	21.2	116.1	2.2	2.1	-2.1	3.4	6.7*
CCOc1ccc(C2C3=C(Nc4nc(N)[nH]c(=O)c42)c2ccccc2C3=O)cc1 (stereo unspecified)	13.7*	-37.4	77.9	1.4	8.9	-8.9	-0.5	0.5
Cc1ccc(C(=O)CSc2nnc(-c3ccco3)n2Cc2ccccc2)cc1	11.4*	-20.4	85.6	11.7	2.8	-2.8	6.0	4.2
COC1C(O)CCC2(CO2)C1C1(C)OC1CC=C(C)C (stereo unspecified)	2.6	/	/	/	/	/	/	/
